From ChEMBL document CHEMBL1152447, “Benzothiopyranoindole-based antiproliferative agents: synthesis, cytotoxicity, nucleic acids interaction, and topoisomerases inhibition properties” (J Med Chem, 2009)
Active and inactive are the calls of the source. No cut-off for these calls is given here.

How the values were obtained:
[1] = tested on: HeLa; assay: Cytotoxicity against human HeLa cells after 72 hrs by trypan blue assay; assay type: functional, cell-based
Procedure, shortened: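 HeLa cells grown in Nutrient Mixture F-12 with 10% heat-inactivated FCS at 37 °C, 5% CO2. Seeded at 4 × 10^4 per well for 24 h, then medium replaced with fresh medium containing test agents for 72 h. Viability by trypan blue. IC50 is the concentration reducing cell number by 50% versus control.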

[2] = tested on: HL-60; assay: Cytotoxicity against human HL60 cells after 72 hrs by trypan blue assay; assay type: functional, cell-based; conditions: HL-60, 72 h
Procedure, shortened: (§1)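 Cells seeded at 4 × 10^4 per well and cultured 24 h at 37 °C in 5% CO2. Test agents then added to the complete medium for a further 72 h. Viable cells counted by trypan blue. IC50 is the concentration giving 50% fewer cells than control cultures. HL-60 grown in RPMI 1640 + 15% heat-inactivated FCS; HL-60/MX2 grown in RPMI 1640 + 10% heat-inactivated FCS.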

[3] = molecular target: DNA topoisomerase 2-alpha (Homo sapiens) (UniProt P11388); assay: Inhibition of human recombinant topoisomerase 2 relaxation activity assessed as supercoiled pBR322 DNA at 5 uM
Chain of DNA topoisomerase 2-alpha (Homo sapiens) (P11388 whole entry): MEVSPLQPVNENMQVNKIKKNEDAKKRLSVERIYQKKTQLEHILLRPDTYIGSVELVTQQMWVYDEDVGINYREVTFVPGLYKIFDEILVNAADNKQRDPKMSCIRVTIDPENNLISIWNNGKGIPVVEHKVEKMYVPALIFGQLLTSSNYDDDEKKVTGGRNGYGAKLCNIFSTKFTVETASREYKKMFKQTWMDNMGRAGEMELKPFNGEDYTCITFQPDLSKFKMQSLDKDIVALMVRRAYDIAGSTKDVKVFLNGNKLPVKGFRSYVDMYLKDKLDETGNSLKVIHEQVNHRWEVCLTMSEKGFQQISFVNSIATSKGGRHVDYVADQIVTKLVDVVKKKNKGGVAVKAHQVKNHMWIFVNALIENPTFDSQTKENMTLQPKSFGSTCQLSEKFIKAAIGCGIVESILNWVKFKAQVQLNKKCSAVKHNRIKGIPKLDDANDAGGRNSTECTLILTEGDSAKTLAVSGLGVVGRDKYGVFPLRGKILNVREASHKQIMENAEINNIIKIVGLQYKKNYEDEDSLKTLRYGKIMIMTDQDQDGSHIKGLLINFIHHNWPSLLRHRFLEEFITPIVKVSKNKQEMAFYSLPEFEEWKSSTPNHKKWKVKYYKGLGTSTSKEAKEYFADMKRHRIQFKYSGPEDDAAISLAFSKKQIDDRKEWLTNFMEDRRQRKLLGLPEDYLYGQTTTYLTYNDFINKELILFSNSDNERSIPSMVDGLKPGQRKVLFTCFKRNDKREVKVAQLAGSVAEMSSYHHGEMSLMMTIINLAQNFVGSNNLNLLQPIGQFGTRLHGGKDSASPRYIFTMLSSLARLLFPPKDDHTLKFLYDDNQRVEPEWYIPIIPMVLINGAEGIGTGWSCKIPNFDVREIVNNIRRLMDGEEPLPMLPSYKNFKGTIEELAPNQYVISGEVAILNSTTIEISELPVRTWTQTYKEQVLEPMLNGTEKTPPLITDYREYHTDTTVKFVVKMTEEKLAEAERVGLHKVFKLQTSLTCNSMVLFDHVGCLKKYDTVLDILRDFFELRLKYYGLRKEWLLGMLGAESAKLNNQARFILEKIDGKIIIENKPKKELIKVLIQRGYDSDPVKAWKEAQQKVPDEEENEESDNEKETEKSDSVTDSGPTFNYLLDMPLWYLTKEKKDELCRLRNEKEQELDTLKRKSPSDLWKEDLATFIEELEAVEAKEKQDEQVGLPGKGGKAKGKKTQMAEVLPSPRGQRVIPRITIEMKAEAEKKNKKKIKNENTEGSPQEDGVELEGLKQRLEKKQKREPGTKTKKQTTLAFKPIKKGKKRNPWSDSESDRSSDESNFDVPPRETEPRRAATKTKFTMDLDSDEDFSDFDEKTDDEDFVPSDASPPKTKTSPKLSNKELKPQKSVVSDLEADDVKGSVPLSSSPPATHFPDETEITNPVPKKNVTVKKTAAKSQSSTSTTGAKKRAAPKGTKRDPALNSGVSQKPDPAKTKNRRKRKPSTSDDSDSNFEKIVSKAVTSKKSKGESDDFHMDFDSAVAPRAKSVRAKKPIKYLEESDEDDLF
Procedure, shortened: (§2)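 Human recombinant topoisomerase IIα (1 U) relaxation of supercoiled pBR322 (0.25 μg) with compound, 60 min at 37 °C. Stopped with SDS/proteinase K (50 μg/mL, 30 min, 37 °C). Products separated on 1% agarose, stained with ethidium bromide 1 μg/mL, UV imaging. Inhibition judged by retained supercoiled DNA. Gels representative of three experiments.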

[4] = molecular target: DNA topoisomerase 2-alpha (Homo sapiens) (UniProt P11388); assay: Inhibition of human recombinant topoisomerase 2 relaxation activity assessed as supercoiled pBR322 DNA; procedure, shortened: as §2
[5] = tested on: Nucleic Acid; assay: Binding affinity to salmon testes DNA assessed as negative dichroic signal at 0.04 drug to DNA ratio by LD spectra; assay type: nucleic-acid assay; conditions: Salmonidae
Procedure, shortened: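 LD spectra of salmon testes DNA (1.9 × 10^-3 M) in ETN buffer (10 mM TRIS, 10 mM NaCl, 1 mM EDTA, pH 7) at 25 °C over several [drug]/[DNA] ratios. Orientation by shear gradient of 500-700 rpm; each spectrum accumulated four times.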

[6] = Stabilization of supercoiled pBR322 DNA-human recombinant topoisomerase 2 complex assessed as reduction in linear DNA formation at 5 uM
[7] = molecular target: DNA topoisomerase 2-alpha (Homo sapiens) (UniProt P11388); assay: Inhibition of human recombinant topoisomerase 2 relaxation activity assessed as supercoiled pBR322 DNA at 2.5 uM; procedure, shortened: as §2
[8] = Stabilization of supercoiled pBR322 DNA-human recombinant topoisomerase 2 complex assessed as reduction in linear DNA formation at 10 uM
[9] = Stabilization of supercoiled pBR322 DNA-human recombinant topoisomerase 2 complex assessed as reduction in linear DNA formation at 20 uM
[10] = Cytotoxicity against human mitoxantrone-resistant HL60/MX2 cells after 72 hrs by trypan blue assay; assay type: functional, cell-based; conditions: HL60/MX2, 72 h; procedure, shortened: as §1
[11] = molecular target: T1, Topoisomerase I (Bos taurus) (UniProt Q2HPH0); assay: Inhibition of calf thymus topoisomerase 1-mediated supercoiled pBR322DNA relaxation activity
T1 sequence (whole entry): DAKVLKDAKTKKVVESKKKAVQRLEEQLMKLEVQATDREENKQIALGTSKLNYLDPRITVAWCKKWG
Procedure, shortened: (§3)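 Calf thymus topoisomerase I (2 U) incubated with supercoiled pBR322 (0.25 μg) and compound for 60 min at 37 °C. Stopped with SDS stop buffer plus 50 μg/mL proteinase K for 30 min at 37 °C. Run on 1% agarose, stained with ethidium bromide 1 μg/mL in TAE, imaged under UV. Gels representative of three experiments.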

[12] = molecular target: T1, Topoisomerase I (Bos taurus); assay: Inhibition of calf thymus topoisomerase 1-mediated supercoiled pBR322DNA relaxation activity at 10 uM; procedure, shortened: as §3
[13] = tested on: HL-60; assay: Ratio of IC50 for mitoxantrone-resistant human HL60/MX2 cells to IC50 for human HL60 cells
[14] = Stabilization of supercoiled pBR322 DNA-human recombinant topoisomerase 2 complex assessed as reduction in linear DNA formation
[15] = molecular target: DNA topoisomerase 2-alpha (Homo sapiens) (UniProt P11388); assay: Inhibition of human recombinant topoisomerase 2-mediated end-labeled DNA cleavage in absence of ATP at 5 uM
[16] = molecular target: DNA topoisomerase 2-alpha (Homo sapiens) (UniProt P11388); assay: Inhibition of human recombinant topoisomerase 2-mediated end-labeled DNA cleavage in absence of ATP at 200 uM
[17] = molecular target: DNA topoisomerase 2-alpha (Homo sapiens) (UniProt P11388); assay: Inhibition of human recombinant topoisomerase 2 relaxation activity assessed as supercoiled pBR322 DNA at 8 uM; procedure, shortened: as §2
[18] = Stabilization of supercoiled pBR322 DNA-human recombinant topoisomerase 2 complex assessed as reduction in linear DNA formation at 8 uM

SMILES | IC50 [1] | IC50 [2] | also measured
COc1ccc2c(=O)c3c(sc2c1)c1cc(Cl)ccc1n3CCN(C)C | 1.82 µM | 1.17 µM | 
CCN(CC)CCCn1c2ccc(OC)cc2c2sc3cc(OC)ccc3c(=O)c21 | 2.5 µM | 1.5 µM | 
COc1ccc2c(=O)c3c(sc2c1)c1ccccc1n3CCN(C)C | 1.3 µM | 0.41 µM | Activity [3]: Active; Activity [4]: Dose-dependent effect; Activity [5]: Active; Activity [6]: Active; Activity [7]: Active; Activity [8]: Active; Activity [9]: Active; IC50 [10]: 2.35 µM; Activity [11]: Dose-dependent effect; Activity [12]: Active; Ratio IC50 [13]: 6
CCN(CC)CCCn1c2ccc(Cl)cc2c2sc3cc(OC)ccc3c(=O)c21 | 1.68 µM | 1.02 µM | 
COc1ccc2c(=O)c3[nH]c4ccc(OC)cc4c3sc2c1 | > 20 µM | > 20 µM | 
COc1ccc2c(=O)c3c(sc2c1)c1ccccc1n3CCCN(C)C | 2.9 µM | 1.9 µM | Activity [7]: Active
CCN(CC)CCn1c2ccccc2c2sc3cc(Cl)ccc3c(=O)c21 | 4.33 µM | 3.21 µM | 
COc1ccc2c(=O)c3c(sc2c1)c1cc(Cl)ccc1n3CCCN(C)C | 1.85 µM | 1.07 µM | 
CN(C)CCn1c2ccccc2c2sc3cc(Cl)ccc3c(=O)c21 | 1.53 µM | 1.31 µM | 
COc1ccc2c(=O)c3c(sc2c1)c1cc(OC)ccc1n3CCN(C)C | 2.15 µM | 0.66 µM | Activity [3]: Active; Activity [4]: Dose-dependent effect; Activity [7]: Active; Activity [14]: inactive; Activity [15]: Active; Activity [16]: Active
O=c1c2ccc(Cl)cc2sc2c1[nH]c1ccccc12 | > 20 µM | > 20 µM | 
COc1cc(NS(C)(=O)=O)ccc1Nc1c2ccccc2nc2ccccc12 |  |  | Activity [17]: Active; Activity [18]: Active
CCN(CC)CCCn1c2ccccc2c2sc3cc(Cl)ccc3c(=O)c21 | 2.91 µM | 2.64 µM | 
CN(C)CCCn1c2ccccc2c2sc3cc(Cl)ccc3c(=O)c21 | 14.1 µM | 7.19 µM | 
Cc1c2ccncc2c(C)c2c1[nH]c1ccccc12 [ELLIPTECINE] | 0.29 µM | 0.66 µM | 
COc1ccc2c(=O)c3c(sc2c1)c1cc(OC)ccc1n3CCCN(C)C | 2.6 µM | 1.35 µM | 
COc1ccc2c(=O)c3[nH]c4ccccc4c3sc2c1 | > 20 µM | > 20 µM | Activity [5]: Active; Activity [7]: Active
COc1ccc2c(=O)c3[nH]c4ccc(Cl)cc4c3sc2c1 | > 20 µM | > 20 µM | 
CCN(CC)CCn1c2ccc(Cl)cc2c2sc3cc(OC)ccc3c(=O)c21 | 1.12 µM | 0.71 µM | 
CCN(CC)CCn1c2ccc(OC)cc2c2sc3cc(OC)ccc3c(=O)c21 | 2.3 µM | 1.1 µM | 
CCN(CC)CCCn1c2ccccc2c2sc3cc(OC)ccc3c(=O)c21 | 3.9 µM | 2.4 µM | Activity [5]: Active; Activity [7]: Active
CCN(CC)CCn1c2ccccc2c2sc3cc(OC)ccc3c(=O)c21 | 2.7 µM | 1.8 µM | Activity [5]: Active; Activity [7]: Active
